Laboratory results published in ChEMBL document CHEMBL5058577, “EUbOPEN Chemogenomics Library 2 (Multiplex)” (2022).

Test system: U2OS
Assay: Multiplex assay against U2OS
Assay type: toxicity, cell-based
Conditions: human
How it was run: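 On a CQ1 microscope at 37°C and 5% CO2, live cells were imaged after compound addition. They had been stained at seeding with Hoechst33342, BioTracker Green Microtubule Cytoskeleton Dye, MitoTracker Red and Annexin V Alexa Fluor 680. CellPathfinder machine-learning gating assigned cells to Hoechst high-intensity objects or normal cells, normal cells to healthy, pyknosed or fragmented nuclei, and pyknosed cells to mitotic or apoptotic. Tubulin, mitochondrial-mass and membrane-permeability phenotypes are per cents of healthy-nucleus cells.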

[1] = 12 h, 1 µM, compound concentration 1 uM, replicate 1
[2] = 12 h, 1 µM, compound concentration 1 uM, replicate 2
[3] = 12 h, 10 µM, compound concentration 10 uM, replicate 1
[4] = 12 h, 10 µM, compound concentration 10 uM, replicate 2
[5] = 24 h, 1 µM, compound concentration 1 uM, replicate 1
[6] = 24 h, 1 µM, compound concentration 1 uM, replicate 2
[7] = 24 h, 10 µM, compound concentration 10 uM, replicate 1
[8] = 24 h, 10 µM, compound concentration 10 uM, replicate 2
[9] = 48 h, 1 µM, compound concentration 1 uM, replicate 1
[10] = 48 h, 1 µM, compound concentration 1 uM, replicate 2
[11] = 48 h, 10 µM, compound concentration 10 uM, replicate 1
[12] = 48 h, 10 µM, compound concentration 10 uM, replicate 2

C[C@@H]1C[C@H]2[C@@H]3CCC4=CC(=O)C=C[C@]4(C)[C@@]3(F)[C@@H](O)C[C@]2(C)[C@@]1(O)C(=O)CO [DEXAMETHASONE]
Population Apoptotic (%) [1]: 77%
Population Fragmented Nuclei (%) [1]: 21%
Population Healthy Nuclei (%) [1]: 70%
Population Hoechst High Intensity Objects (%) [1]: 2%
Population Membrane Permeable-Phenotype (%) [1]: 2%
Population Mitochondria Different-Phenotype (%) [1]: 0%
Population Mitotic Cells (%) [1]: 22%
Population Normal (%) [1]: 97%
Population Pyknosed Nuclei (%) [1]: 7%
Population Tubulin-Different-Phenotype (%) [1]: 1%
Total Cell Count [1]: 238
Population Apoptotic (%) [2]: 80%
Population Fragmented Nuclei (%) [2]: 20%
Population Healthy Nuclei (%) [2]: 75%
Population Hoechst High Intensity Objects (%) [2]: 0%
Population Membrane Permeable-Phenotype (%) [2]: 4%
Population Mitochondria Different-Phenotype (%) [2]: 1%
Population Mitotic Cells (%) [2]: 20%
Population Normal (%) [2]: 99%
Population Pyknosed Nuclei (%) [2]: 4%
Population Tubulin-Different-Phenotype (%) [2]: 3%
Total Cell Count [2]: 124
Population Apoptotic (%) [3]: 80%
Population Fragmented Nuclei (%) [3]: 20%
Population Healthy Nuclei (%) [3]: 69%
Population Hoechst High Intensity Objects (%) [3]: 2%
Population Membrane Permeable-Phenotype (%) [3]: 6%
Population Mitochondria Different-Phenotype (%) [3]: 1%
Population Mitotic Cells (%) [3]: 19%
Population Normal (%) [3]: 97%
Population Pyknosed Nuclei (%) [3]: 9%
Population Tubulin-Different-Phenotype (%) [3]: 2%
Total Cell Count [3]: 319
Population Apoptotic (%) [4]: 84%
Population Fragmented Nuclei (%) [4]: 16%
Population Healthy Nuclei (%) [4]: 76%
Population Hoechst High Intensity Objects (%) [4]: 0%
Population Membrane Permeable-Phenotype (%) [4]: 7%
Population Mitochondria Different-Phenotype (%) [4]: 2%
Population Mitotic Cells (%) [4]: 15%
Population Normal (%) [4]: 100%
Population Pyknosed Nuclei (%) [4]: 7%
Population Tubulin-Different-Phenotype (%) [4]: 3%
Population Apoptotic (%) [5]: 96%
Population Fragmented Nuclei (%) [5]: 19%
Population Healthy Nuclei (%) [5]: 71%
Population Hoechst High Intensity Objects (%) [5]: 2%
Population Membrane Permeable-Phenotype (%) [5]: 4%
Population Mitochondria Different-Phenotype (%) [5]: 2%
Population Mitotic Cells (%) [5]: 4%
Population Normal (%) [5]: 97%
Population Pyknosed Nuclei (%) [5]: 8%
Population Tubulin-Different-Phenotype (%) [5]: 2%
Total Cell Count [5]: 288
Population Apoptotic (%) [6]: 90%
Population Fragmented Nuclei (%) [6]: 18%
Population Healthy Nuclei (%) [6]: 73%
Population Membrane Permeable-Phenotype (%) [6]: 6%
Population Mitochondria Different-Phenotype (%) [6]: 0%
Population Mitotic Cells (%) [6]: 9%
Population Pyknosed Nuclei (%) [6]: 7%
Population Tubulin-Different-Phenotype (%) [6]: 4%
Population Apoptotic (%) [7]: 82%
Population Fragmented Nuclei (%) [7]: 17%
Population Healthy Nuclei (%) [7]: 74%
Population Hoechst High Intensity Objects (%) [7]: 1%
Population Membrane Permeable-Phenotype (%) [7]: 6%
Population Mitochondria Different-Phenotype (%) [7]: 0%
Population Mitotic Cells (%) [7]: 17%
Population Normal (%) [7]: 98%
Population Pyknosed Nuclei (%) [7]: 7%
Population Tubulin-Different-Phenotype (%) [7]: 2%
Total Cell Count [7]: 378
Population Apoptotic (%) [8]: 75%
Population Fragmented Nuclei (%) [8]: 14%
Population Healthy Nuclei (%) [8]: 79%
Population Hoechst High Intensity Objects (%) [8]: 0%
Population Mitochondria Different-Phenotype (%) [8]: 2%
Population Mitotic Cells (%) [8]: 25%
Population Normal (%) [8]: 99%
Population Pyknosed Nuclei (%) [8]: 5%
Total Cell Count [8]: 219
Population Apoptotic (%) [9]: 84%
Population Fragmented Nuclei (%) [9]: 20%
Population Healthy Nuclei (%) [9]: 72%
Population Hoechst High Intensity Objects (%) [9]: 1%
Population Membrane Permeable-Phenotype (%) [9]: 1%
Population Mitochondria Different-Phenotype (%) [9]: 1%
Population Mitotic Cells (%) [9]: 16%
Population Normal (%) [9]: 98%
Population Pyknosed Nuclei (%) [9]: 6%
Population Tubulin-Different-Phenotype (%) [9]: 0%
Total Cell Count [9]: 391
Population Apoptotic (%) [10]: 71%
Population Fragmented Nuclei (%) [10]: 17%
Population Healthy Nuclei (%) [10]: 74%
Population Hoechst High Intensity Objects (%) [10]: 2%
Population Membrane Permeable-Phenotype (%) [10]: 3%
Population Mitochondria Different-Phenotype (%) [10]: 3%
Population Mitotic Cells (%) [10]: 28%
Population Normal (%) [10]: 97%
Population Pyknosed Nuclei (%) [10]: 7%
Population Tubulin-Different-Phenotype (%) [10]: 4%
Total Cell Count [10]: 186
Population Apoptotic (%) [11]: 92%
Population Fragmented Nuclei (%) [11]: 14%
Population Healthy Nuclei (%) [11]: 77%
Population Hoechst High Intensity Objects (%) [11]: 2%
Population Membrane Permeable-Phenotype (%) [11]: 4%
Population Mitochondria Different-Phenotype (%) [11]: 1%
Population Mitotic Cells (%) [11]: 7%
Population Normal (%) [11]: 97%
Population Pyknosed Nuclei (%) [11]: 8%
Population Tubulin-Different-Phenotype (%) [11]: 1%
Total Cell Count [11]: 497
Population Apoptotic (%) [12]: 86%
Population Fragmented Nuclei (%) [12]: 16%
Population Healthy Nuclei (%) [12]: 76%
Population Membrane Permeable-Phenotype (%) [12]: 5%
Population Mitochondria Different-Phenotype (%) [12]: 0%
Population Mitotic Cells (%) [12]: 13%
Population Pyknosed Nuclei (%) [12]: 7%
Total Cell Count [12]: 294
